Measurements from publication PMC5693607 (Cell chemical biology, 2017).

What was measured:
HDAC3 [1] = biological target: T1, HDAC3 (Homo sapiens, UniProt O15379); type: cell-based; conditions: MDA-MB-231 cells, inhibitor 2–12 hours; for photomate labeling (engagement) of HDAC3 after inhibitor treatment: then photomate 10 µM
Summary of the method: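 MDA-MB-231 cells were grown 2 days in complete medium, then treated with inhibitor. They were then either lysed directly for Western blot or photolabeled: 10 µM probe for 40 min at 37 °C, ± SAHA 200 µM competitor, then 366 nm irradiation at 4 °C. Lysate (35.2 µg) was clicked to an 800 nm IRDye azide and separated on gel. HDAC3 was co-stained by antibody and imaged at 700/800 nm.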
Target sequence in this assay (O15379 whole entry): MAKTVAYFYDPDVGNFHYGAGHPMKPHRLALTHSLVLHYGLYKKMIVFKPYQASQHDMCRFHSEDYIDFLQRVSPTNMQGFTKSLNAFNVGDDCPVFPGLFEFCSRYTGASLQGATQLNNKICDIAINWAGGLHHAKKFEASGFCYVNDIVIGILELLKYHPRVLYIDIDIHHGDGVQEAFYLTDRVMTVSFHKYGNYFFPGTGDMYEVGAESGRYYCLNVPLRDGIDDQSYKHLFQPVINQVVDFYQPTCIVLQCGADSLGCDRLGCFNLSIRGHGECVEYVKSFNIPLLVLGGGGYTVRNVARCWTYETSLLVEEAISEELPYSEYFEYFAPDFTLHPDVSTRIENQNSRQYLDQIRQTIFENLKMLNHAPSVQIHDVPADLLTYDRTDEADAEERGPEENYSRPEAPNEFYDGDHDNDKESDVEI
Target sequence in this assay (Q9Y618 whole entry partner): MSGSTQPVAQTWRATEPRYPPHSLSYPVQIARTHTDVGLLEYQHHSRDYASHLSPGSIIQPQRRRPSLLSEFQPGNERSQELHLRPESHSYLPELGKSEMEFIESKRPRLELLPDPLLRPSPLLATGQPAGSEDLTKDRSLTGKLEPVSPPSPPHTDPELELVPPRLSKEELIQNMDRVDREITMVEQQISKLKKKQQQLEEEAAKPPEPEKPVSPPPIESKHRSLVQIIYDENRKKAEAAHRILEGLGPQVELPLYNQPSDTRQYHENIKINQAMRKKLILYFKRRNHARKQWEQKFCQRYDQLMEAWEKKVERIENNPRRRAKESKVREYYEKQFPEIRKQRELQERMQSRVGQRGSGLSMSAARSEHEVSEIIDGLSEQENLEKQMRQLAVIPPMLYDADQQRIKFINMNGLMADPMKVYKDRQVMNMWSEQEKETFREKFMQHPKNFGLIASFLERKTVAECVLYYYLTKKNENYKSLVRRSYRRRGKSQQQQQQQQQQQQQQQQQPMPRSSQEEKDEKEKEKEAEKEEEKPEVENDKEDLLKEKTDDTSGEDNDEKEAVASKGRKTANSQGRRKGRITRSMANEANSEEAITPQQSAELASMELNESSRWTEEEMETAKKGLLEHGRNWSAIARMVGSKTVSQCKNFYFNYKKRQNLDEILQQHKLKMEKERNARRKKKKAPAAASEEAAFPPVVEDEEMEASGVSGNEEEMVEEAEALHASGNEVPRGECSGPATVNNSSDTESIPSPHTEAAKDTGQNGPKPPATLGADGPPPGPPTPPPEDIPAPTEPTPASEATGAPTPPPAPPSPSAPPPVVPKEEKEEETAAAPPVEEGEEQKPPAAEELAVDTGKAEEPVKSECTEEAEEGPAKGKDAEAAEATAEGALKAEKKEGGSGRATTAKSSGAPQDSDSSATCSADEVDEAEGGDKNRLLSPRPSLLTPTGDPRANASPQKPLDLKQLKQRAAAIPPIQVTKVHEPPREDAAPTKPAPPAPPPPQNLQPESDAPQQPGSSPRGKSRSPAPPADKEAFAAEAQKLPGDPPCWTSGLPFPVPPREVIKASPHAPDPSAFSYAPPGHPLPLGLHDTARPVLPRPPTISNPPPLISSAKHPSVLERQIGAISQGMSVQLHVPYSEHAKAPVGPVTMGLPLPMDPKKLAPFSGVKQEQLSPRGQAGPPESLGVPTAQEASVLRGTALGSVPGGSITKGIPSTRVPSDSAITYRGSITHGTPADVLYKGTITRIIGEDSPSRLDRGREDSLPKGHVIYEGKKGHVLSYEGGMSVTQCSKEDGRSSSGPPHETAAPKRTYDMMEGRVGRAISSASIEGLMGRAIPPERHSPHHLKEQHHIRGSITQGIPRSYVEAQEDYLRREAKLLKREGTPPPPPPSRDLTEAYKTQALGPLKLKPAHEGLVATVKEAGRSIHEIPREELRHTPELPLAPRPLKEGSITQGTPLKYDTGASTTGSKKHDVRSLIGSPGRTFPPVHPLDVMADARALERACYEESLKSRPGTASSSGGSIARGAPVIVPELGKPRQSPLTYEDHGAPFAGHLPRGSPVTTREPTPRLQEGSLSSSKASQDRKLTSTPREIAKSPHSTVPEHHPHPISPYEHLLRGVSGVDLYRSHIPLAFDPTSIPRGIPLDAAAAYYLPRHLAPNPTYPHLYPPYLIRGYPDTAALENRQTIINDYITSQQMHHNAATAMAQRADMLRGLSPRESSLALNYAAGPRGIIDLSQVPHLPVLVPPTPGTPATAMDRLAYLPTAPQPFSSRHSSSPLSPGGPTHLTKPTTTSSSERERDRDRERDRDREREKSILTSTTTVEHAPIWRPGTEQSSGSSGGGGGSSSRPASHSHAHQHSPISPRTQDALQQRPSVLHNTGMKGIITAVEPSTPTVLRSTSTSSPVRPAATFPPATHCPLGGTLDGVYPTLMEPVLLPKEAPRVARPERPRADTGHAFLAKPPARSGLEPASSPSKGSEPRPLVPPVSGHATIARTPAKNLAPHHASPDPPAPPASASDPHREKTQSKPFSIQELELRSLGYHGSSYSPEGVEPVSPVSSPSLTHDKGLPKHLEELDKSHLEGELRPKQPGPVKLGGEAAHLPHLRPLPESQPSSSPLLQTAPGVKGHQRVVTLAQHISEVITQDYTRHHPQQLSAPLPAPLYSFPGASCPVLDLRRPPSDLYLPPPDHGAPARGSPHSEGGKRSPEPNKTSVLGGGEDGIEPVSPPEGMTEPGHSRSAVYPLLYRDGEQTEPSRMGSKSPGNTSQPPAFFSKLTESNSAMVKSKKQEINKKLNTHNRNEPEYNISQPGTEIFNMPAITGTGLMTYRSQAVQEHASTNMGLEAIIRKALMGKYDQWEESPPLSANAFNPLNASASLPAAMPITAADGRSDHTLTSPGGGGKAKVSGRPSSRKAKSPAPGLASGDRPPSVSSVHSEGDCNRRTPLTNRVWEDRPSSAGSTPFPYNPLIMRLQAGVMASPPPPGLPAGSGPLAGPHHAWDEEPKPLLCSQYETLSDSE
Target sequence in this assay (O60907 whole entry partner): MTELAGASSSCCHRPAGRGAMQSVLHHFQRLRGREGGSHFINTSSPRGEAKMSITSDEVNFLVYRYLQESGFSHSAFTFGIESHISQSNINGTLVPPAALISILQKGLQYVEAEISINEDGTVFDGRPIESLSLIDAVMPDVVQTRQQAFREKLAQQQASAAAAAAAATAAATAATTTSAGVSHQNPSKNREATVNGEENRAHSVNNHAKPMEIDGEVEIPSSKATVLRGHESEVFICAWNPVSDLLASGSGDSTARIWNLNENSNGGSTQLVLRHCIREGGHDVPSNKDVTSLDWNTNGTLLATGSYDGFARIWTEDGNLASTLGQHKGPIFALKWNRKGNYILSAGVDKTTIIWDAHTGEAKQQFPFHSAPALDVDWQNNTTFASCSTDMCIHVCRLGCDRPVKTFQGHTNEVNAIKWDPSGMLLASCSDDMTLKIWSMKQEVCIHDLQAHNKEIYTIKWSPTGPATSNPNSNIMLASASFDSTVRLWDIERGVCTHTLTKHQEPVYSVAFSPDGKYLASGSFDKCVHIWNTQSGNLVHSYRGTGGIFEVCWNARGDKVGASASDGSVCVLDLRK
Target sequence in this assay (Q13227 whole entry partner): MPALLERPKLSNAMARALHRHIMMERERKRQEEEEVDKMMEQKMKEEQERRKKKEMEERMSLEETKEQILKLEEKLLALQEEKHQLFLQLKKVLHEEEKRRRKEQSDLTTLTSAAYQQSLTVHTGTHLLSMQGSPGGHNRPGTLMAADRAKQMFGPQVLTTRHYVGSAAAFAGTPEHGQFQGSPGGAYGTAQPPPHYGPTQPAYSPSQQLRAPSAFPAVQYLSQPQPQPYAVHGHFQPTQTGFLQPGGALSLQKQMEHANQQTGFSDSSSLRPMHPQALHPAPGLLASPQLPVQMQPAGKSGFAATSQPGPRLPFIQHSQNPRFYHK

class I and II HDACs [2] = biological target: T2, class I and II HDACs (Homo sapiens, UniProt O15379); type: cell-based; conditions: P<.0001
Summary of the method: (§1)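 Cells at 90% confluence were pretreated with SAHA (200 µM) or DMSO, then given photomate 10 µM for 40 min at 37 °C. They were cooled to 4 °C and irradiated at 366 nm (35 J/cm2). Lysate (1 mg) was clicked to azide-biotin (1.5× probe; TCEP, TBTA, CuSO4; 90 min rt), then enriched on streptavidin beads and in-gel digested. Proteins reduced ≥50% by SAHA were scored.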

class I and II HDACs [3] = type: cell-based, Human; conditions: seven breast cancer cell lines, photomate 10 µM
Summary of the method: as §1

[4] = tested on: recombinant class I and II HDACs; test: Photolabeling of recombinant proteins, gel based visualization; type: binding
class I and II HDACs [5] = biological target: T2, class I and II HDACs; test: In situ photolabeling of MCF-7 cells, enrichment, Western blot and MS/MS; type: cell-based; conditions: MCF-7 cells and other luminal cell types
Summary of the method: (§2)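 MCF-7 cells at 90% confluence were pretreated with SAHA (200 µM) or DMSO, then given 10 µM test compound for 40 min at 37 °C. Cells were cooled to 4 °C, irradiated at 366 nm (35 J/cm2) and lysed in HEPES pH 7.5 buffer. Lysate was click-conjugated to biotin azide (CuSO4/TBTA/TCEP, 90 min, rt), then streptavidin-enriched for Western blot or in-gel tryptic MS/MS. A hit was a protein reduced ≥50% by SAHA and absent in DMSO controls.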

class I and II HDACs [6] = test: as above; type: cell-based, Human; conditions: MCF-7 cells
Summary of the method: as §2

recombinant HDAC8 = biological target: T3, recombinant HDAC8 (Homo sapiens, UniProt Q9BY41); test: Fluorogenic enzymatic assay, recombinant HDAC8; type: biochemical
T3 sequence (Q9BY41 1-377): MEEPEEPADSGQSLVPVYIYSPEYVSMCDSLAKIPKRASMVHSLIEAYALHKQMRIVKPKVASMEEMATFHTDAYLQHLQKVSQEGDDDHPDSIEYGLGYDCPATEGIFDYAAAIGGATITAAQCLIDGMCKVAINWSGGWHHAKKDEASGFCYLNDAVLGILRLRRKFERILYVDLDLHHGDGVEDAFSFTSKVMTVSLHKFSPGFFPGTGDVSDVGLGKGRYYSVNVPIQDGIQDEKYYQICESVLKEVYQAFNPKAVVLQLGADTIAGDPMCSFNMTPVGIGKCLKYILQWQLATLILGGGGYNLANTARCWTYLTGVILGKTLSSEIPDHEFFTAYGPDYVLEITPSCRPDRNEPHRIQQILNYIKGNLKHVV
Summary of the method: (§3)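 Deacetylase activity of recombinant human class I HDAC isoforms was measured with a fluorogenic assay following previously published procedures. Inhibition is reported as log IC50, as the average ± s.e. of n=3.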

TNBC cells = test: Efficacy in breast cancer cells; type: cell-based, Human; conditions: Figure S2B
recombinant HDAC4 = recombinant HDAC4 (Homo sapiens, UniProt P56524); test: Fluorogenic enzymatic assay, recombinant HDAC4; type: biochemical
recombinant HDAC1 = recombinant HDAC1 (Homo sapiens, UniProt Q13547); test: Fluorogenic enzymatic assay, recombinant HDAC1; type: biochemical
Summary of the method: as §3

recombinant HDAC2 = recombinant HDAC2 (Homo sapiens, UniProt Q92769); test: Fluorogenic enzymatic assay, recombinant HDAC2; type: biochemical
Summary of the method: as §3

HDAC3 [7] = biological target: T1, HDAC3; test: Fluorogenic enzymatic assay, recombinant HDAC3; type: biochemical
Summary of the method: as §3

HDAC3 [8] = biological target: T1, HDAC3; test: Treatment followed by in situ photolabeling and Western blot, MCF-7 cells; type: cell-based
Summary of the method: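 MCF-7 cells received TNF-α or vehicle, then photomate 10 µM (± SAHA 200 µM) for 40 min at 37 °C. They were irradiated at 366 nm (35 J/cm2) at 4 °C. Lysate (35.2 µg) was clicked to azide 800CW IRDye (90 min rt), gel-separated and fluorescence-imaged. HDAC3 and phospho-HDAC3 were detected by Western blot with IRDye secondaries.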

[9] = MCF-7 cells stimulated with TNF-α, compared to TNF-α alone

T2 sequence (O15379 whole entry): as the sequence (O15379 whole entry) above
Sequence of recombinant HDAC4 (P56524 whole entry): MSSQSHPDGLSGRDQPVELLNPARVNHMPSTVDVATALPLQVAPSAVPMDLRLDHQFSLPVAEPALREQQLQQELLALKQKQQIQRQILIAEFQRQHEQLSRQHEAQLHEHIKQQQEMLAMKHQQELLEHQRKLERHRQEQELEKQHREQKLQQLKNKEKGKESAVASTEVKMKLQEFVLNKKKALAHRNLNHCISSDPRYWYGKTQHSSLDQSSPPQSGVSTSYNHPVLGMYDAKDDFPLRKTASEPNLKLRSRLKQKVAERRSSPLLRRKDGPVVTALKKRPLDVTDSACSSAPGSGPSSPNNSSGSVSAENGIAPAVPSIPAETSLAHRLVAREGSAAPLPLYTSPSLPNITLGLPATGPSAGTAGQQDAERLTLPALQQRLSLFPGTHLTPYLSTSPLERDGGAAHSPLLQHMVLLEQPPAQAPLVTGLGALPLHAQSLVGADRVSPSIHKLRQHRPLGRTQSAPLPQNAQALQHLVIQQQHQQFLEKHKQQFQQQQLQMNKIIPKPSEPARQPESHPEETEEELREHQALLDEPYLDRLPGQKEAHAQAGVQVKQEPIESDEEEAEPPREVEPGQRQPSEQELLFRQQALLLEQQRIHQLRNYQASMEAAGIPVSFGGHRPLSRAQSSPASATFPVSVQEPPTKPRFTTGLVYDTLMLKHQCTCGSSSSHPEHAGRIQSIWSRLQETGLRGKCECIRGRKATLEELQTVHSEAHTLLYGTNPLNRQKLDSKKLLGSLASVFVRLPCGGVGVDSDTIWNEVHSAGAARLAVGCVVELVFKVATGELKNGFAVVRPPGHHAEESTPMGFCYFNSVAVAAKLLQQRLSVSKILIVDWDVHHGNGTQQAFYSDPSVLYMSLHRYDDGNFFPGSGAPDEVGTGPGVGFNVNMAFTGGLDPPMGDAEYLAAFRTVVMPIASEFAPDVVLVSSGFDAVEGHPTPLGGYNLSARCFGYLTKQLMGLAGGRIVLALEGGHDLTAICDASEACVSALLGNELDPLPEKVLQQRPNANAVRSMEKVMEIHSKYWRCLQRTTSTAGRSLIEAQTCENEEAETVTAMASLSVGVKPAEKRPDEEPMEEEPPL

Molecule	HDAC3 phosphorylation after inhibitor treatment (HDAC3 [1])	photomate labeling (engagement) of HDAC3 after inhibitor treatment (HDAC3 [1])	photomate labeling of HDAC3 after treatment (HDAC3 [8]; MCF-7 cells)	further results
Brc1c(Br)c(Br)c2n[nH]nc2c1Br [TBB]	Neither of the compounds induced any change	Neither of the compounds induced any change	–	–
Oc1ccc(-c2nc(-c3ccncc3)c(-c3ccc(F)cc3)[nH]2)cc1 [SB202190]	–	increased labeling	–	–
C#CCN(CCCCCC(=O)NO)Cc1c(F)c(F)c(N=[N+]=[N-])c(F)c1F [photomate, 6-((4-Azido-2,3,5,6-tetrafluorobenzyl)(prop-2-yn-1-yl)amino)-N-hydroxyhexanamide]	–	–	–	HDAC3 enriched from TNBC cell lines in comparison to luminal subtypes (class I and II HDACs [2]): increased amounts of HDAC3 were enriched from TNBC cell lines; HDAC isoforms enriched across cell lines (class I and II HDACs [3]): ubiquitously targeted and enriched HDAC1, 2 and 9 from every cell line; relative potency or affinity based on inhibition or labeling (isoform selectivity) ([4]; recombinant HDAC1, 2, 3, 8 and 4): nonselective for HDAC1, 2 and 3 but shows decreased potency and affinity with respect to HDAC8 and the class II HDAC4; engagement of HDAC3 in cells (class I and II HDACs [5]): could not be detected; HDAC targets identified by MS/MS and Western blot (class I and II HDACs [6]): HDAC1 and 2 were the only HDAC targets; IC50 (recombinant HDAC8): 2.27 µM; efficacy in TNBC cells (TNBC cells): increased efficacy in TNBC cells; IC50 (recombinant HDAC4): 20.1 µM; IC50 (recombinant HDAC1): 0.417 µM; IC50 (recombinant HDAC2): 0.132 µM; IC50 (HDAC3 [7]): 0.109 µM
COc1ccc(CNC(=O)Nc2ncc([N+](=O)[O-])s2)cc1 [AR-A014418]	did not affect	did not affect	–	–
O=c1cc(N2CCOCC2)oc2c(-c3ccccc3)cccc12 [LY294002]	Neither of the compounds induced any change	Neither of the compounds induced any change	–	–
Oc1c2ccccc2c2c3c(cccc13)N=N2 [SP600125]	complete loss of HDAC3 phosphorylation	abolished the labeling of HDAC3	–	–
IGF-1: MAPK stimulating growth factor	–	–	had no effect	–
CCOc1nc(NC(=O)Cc2cc(OC)ccc2OC)cc(N)c1C#N [TCS 6o]	decreased	decreased	–	HDAC3 phosphorylation, JNK inhibitor pretreatment then TNF-α (HDAC3 [8]; [9]): decrease in HDAC3 labeling and phosphorylation; photomate labeling of HDAC3, JNK inhibitor pretreatment then TNF-α (HDAC3 [8]; [9]): decrease in HDAC3 labeling and phosphorylation
O=C(CCCCCCC(=O)Nc1ccccc1)NO [SAHA, suberoyl anilide hydroxamic acid]	–	–	–	photomate labeling of HDAC isoforms upon co-incubation with competitor ([4]; SAHA 200 µM, photomate 10 µM): Labeling of all HDAC isoforms was lost
TNF-α	–	–	induces specific labeling of HDAC3	–
CC/C(=C(\c1ccccc1)c1ccc(OCCN(C)C)cc1)c1ccccc1 [tamoxifen]	–	–	no increase	HDAC3 phosphorylation after treatment (HDAC3 [8]; MCF-7 cells): no increase
EGF: MAPK stimulating growth factor	–	–	had no effect	–
O=C(c1ccc(Nc2nccc(-c3cc4ccccc4s3)n2)cc1)N1CCC(N2CCCC2)CC1 [IKK-16]	–	no change	–	–
